Assay outcomes deposited in PubChem BioAssay by several laboratories.
This is a sample that favours compounds with a hit; in the whole collection about 1.8% have one here.
APJ antag: antagonists of human APJ apelin receptor. 330,000 compounds, 0.32% hits. inhibition, % at 20 µM. AID 2521. CHO-K1 APJ beta-arrestin complementation, luminescence;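 active means inhibition above about 40% at 20 µM, limit read from the data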;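 further: cells challenged with 10 nM apelin-13 agonist together with compound; plate controls were apelin-13 plus DMSO wells for no effect and DMSO wells lacking apelin-13 for full effect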
Beta2AR agonist: human beta-2 adrenergic receptor agonism by FAP. Am2.2-beta2AR cells, FAP receptor internalization, flow cytometry. AID 504454. P07550. 340,000 compounds, 0.43% hits. response, % (concentration not given with the values);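 active means response above a set limit, near 3 SD of response in nonfluorescent compounds, cut at about 42% in these data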
APJ ag: agonists of human APJ apelin receptor | P35414 | CHO-K1 APJ PathHunter beta-arrestin, luminescence; 0% DMSO wells, 100% apelin | activation, % at 20 µM | 330,000 compounds, 0.11% hits | AID 2520;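 active means activation more than six SD over the plate average, tested at 20 µM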;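 further: 0% = DMSO alone and 100% = apelin-13 at 10 nM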
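Test system: CHO-K1 APJ beta-arrestin complementation cell line | Compound: Single test compound dose, 20 µM final, 1% DMSO | Incubation: Compound 90 min 25 °C, reagent 1 h | Measured by: beta-gal luminescence | Read-out basis: APJ–arrestin association signal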
CCR6 antagonist: blocks CCL20-driven beta-arrestin recruitment at human CCR6. CHO-K1 CCR6 PathHunter beta-arrestin, luminescence, CCL20-stimulated. inhibition, % at 20 µM. P51684. 340,000 compounds, 0.49% hits;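 active means compounds whose inhibition of the agonist-driven luminescence signal at 20 µM reaches about 50%, limit read from the data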;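 further: cells stimulated with CCL20 at 14 nM final; plate controls were DMSO with CCL20 for no effect and DMSO without agonist for full effect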
Target sequence (P51684 whole entry, looked up): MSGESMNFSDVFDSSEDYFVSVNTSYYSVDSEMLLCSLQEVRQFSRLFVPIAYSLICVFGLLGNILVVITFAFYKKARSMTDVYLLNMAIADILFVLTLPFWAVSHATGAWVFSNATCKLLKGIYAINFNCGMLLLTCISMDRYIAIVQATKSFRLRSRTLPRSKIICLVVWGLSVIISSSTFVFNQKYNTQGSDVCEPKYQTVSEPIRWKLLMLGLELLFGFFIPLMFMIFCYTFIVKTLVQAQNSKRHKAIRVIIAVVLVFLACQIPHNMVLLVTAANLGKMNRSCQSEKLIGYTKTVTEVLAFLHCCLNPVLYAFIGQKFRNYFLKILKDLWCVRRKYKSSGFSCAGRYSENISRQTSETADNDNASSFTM
EBI2 antag: antagonists of human EBI2 receptor; P32249; EBI2 beta-arrestin recruitment, luminescence, 7a,25-OHC stimulated; inhibition, % at 5 µM; 360,000 compounds, 0.81% hits; AID 651636; in the data active means inhibition above about 38%;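 further: enzyme fragment complementation signal reports receptor beta-arrestin coupling in cells; 0% = agonist plus DMSO wells and 100% = wells without agonist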
Target sequence (P32249 whole entry, looked up, the tested form may be a part): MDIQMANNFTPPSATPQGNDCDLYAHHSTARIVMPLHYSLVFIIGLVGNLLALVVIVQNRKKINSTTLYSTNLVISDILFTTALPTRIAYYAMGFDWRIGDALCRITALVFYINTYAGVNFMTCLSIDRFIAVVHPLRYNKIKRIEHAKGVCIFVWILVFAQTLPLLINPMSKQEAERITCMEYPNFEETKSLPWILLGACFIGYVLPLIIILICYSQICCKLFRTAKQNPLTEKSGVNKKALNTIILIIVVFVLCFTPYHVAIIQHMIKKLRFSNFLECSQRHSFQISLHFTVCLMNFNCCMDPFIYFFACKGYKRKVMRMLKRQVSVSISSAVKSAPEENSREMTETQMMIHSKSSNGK
CXCR6 inh: inhibitors of human CXCR6 receptor; CHO-K1 PathHunter CXCR6 beta-arrestin, luminescence; inhibition, % at 20 µM; 360,000 compounds, 0.36% hits; AID 602244; in the data active means inhibition above about 34%, passing the limit was not always enough;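 further: antagonist mode with CXCL16 agonist at 10 nM final; 0% = 10 nM CXCL16 with DMSO and 100% = unstimulated wells without agonist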
EBI2 antag conf: EBI2 (human) antagonism, single concentration confirmation; shares compounds with EBI2 antag; EBI2 beta-arrestin luminescence, 7a,25-OHC antagonism; inhibition, % at 5 µM; 2,400 compounds, 29% hits;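 active means inhibition of at least 50%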
EBI2 ag: counter-screen for EBI2 antagonists: EBI2 agonist activity; shares compounds with EBI2 antag; activation, % at 5 µM; 2,400 tested, under 10 active; AID 652000; EBI2-expressing cells, agonist mode, luminescence, 60 min; 0% vehicle, 100% 7α,25-dihydroxycholesterol control;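 active means activation of at least 50%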
bGal counter: inhibits E. coli beta-galactosidase, counter-screen for EBI2 antagonists; 2,400 compounds, 1% hits; inhibition, % at 5 µM; shares compounds with EBI2 antag; purified beta-galactosidase, luminescent Galacton Star, 15 min; AID 652176;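 active means replicate-average signal at least 3 plate SD below neutral wells, shown as high inhibition, flagging enzyme-inhibiting false positives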;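 further: 0% = DMSO wells with enzyme and 100% = wells lacking enzyme; higher means stronger loss of beta-gal luminescence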
Active calls of the source: *; · = no result given.

SMILES | APJ antag | Beta2AR agonist | APJ ag | CCR6 antagonist | EBI2 antag | CXCR6 inh | EBI2 antag conf | EBI2 ag | bGal counter
COc1cccc(C(C)(O)c2nc(-c3cccc(C#N)c3)cs2)c1 (configuration not stated) | · | · | · | · | 1.2 | 2.7 | · | · | ·
CCCCn1c(Nc2ccccc2)nc2ccccc21 | 12.7 | -16.2 | -0.3 | 1.6 | -8.7 | -4.2 | · | · | ·
O=[N+]([O-])c1ccc(Nc2ccccc2O)c([N+](=O)[O-])c1 | · | · | · | · | -10.7 | -1.7 | · | · | ·
Cc1nc(N2CCN(c3ccccn3)CC2)c2c(C)c(C(=O)N3CCN(c4ccccc4F)CC3)sc2n1 | · | 12.3 | · | 16.0 | -0.9 | 22.0 | · | · | ·
CC1(C)OC(=O)C2=C(C[C@@H](CCc3ccccc3)O[C@H]2C2CCCC2)O1 | · | · | · | · | 12.9 | 1.3 | · | · | ·
COc1ccc(C(=O)N2CCN(S(=O)(=O)c3ccc(C)cc3C)CC2)cc1OC | 13.4 | 0.3 | 0.6 | -0.8 | 47.9* | -2.9 | 51.3* | 1.9 | 7.2
Cc1cc(C)n(CCC(=O)N2CCN(S(=O)(=O)c3ccccc3)CC2)n1 | 14.4 | -7.3 | 2.2 | 9.5 | 16.4 | 9.5 | · | · | ·
OC[C@@H]1CN(CCN2CCOCC2)C[C@H](n2cnc3c(NC4CCC4)ncnc32)O1 | · | · | · | · | 0.1 | -0.3 | · | · | ·
CCc1ccc2oc(C(=O)N3CCN(c4ccccc4OC)CC3)cc(=O)c2c1 | 4.0 | -2.9 | -4.6 | 14.8 | 91.0* | -4.6 | 84.0* | -1.2 | -14.4
N#Cc1ccc(OCC(=O)N2CCN(S(=O)(=O)c3ccc(Cl)s3)CC2)cc1 | 0.4 | 0.5 | -3.1 | 0.1 | 81.2* | -2.2 | 44.1 | 1.0 | 3.7
Cc1ccc(-c2cc(C#N)c(=O)n(Cc3c(Cl)cccc3Cl)c2)cc1 | -20.6 | 4.6 | 2.0 | -2.6 | 46.8* | 5.3 | 16.8 | 0.5 | -6.7
CCN(CC)CCNC(=O)c1ccc(NC(=O)c2cc(S(=O)(=O)N3CCCCC3)ccc2N2CCOCC2)cc1 | · | 5.4 | · | 7.2 | 3.3 | 1.9 | · | · | ·
C=CCNC(=O)/C(C#N)=C/c1ccc(OS(=O)(=O)c2ccc(C)cc2)c(OC)c1 | · | -65.3 | · | -3.5 | 52.4* | 3.7 | 76.0* | 2.4 | 3.9
CC(C)(C)N(Cc1ccccc1)C(=O)CN1C(=O)c2ccccc2S1(=O)=O | 8.9 | -1.5 | -1.8 | 5.5 | 10.9 | 0.4 | · | · | ·
COc1ccc(CN2C(=O)CN(S(C)(=O)=O)CC2(C)C(=O)Nc2ccc3c(c2)OCCO3)cc1OC (configuration not stated) | · | · | · | · | -7.2 | · | · | · | ·
Cc1ccc(/C=C/C(=O)OCC(=O)NCCN2C(=O)CSC2=O)cc1 | 9.3 | 4.1 | -3.7 | -8.1 | 56.0* | -4.2 | 57.9* | 2.3 | -0.4
COc1cc([N+](=O)[O-])cc2sc(NC(=O)C3CC3)nc12 | 3.8 | -16.4 | -1.9 | 1.0 | 13.3 | 0.9 | · | · | ·
CC1CCN(C2=NC(=O)/C(=C/c3cn(-c4ccccc4)nc3-c3cccc(S(=O)(=O)N(C)C)c3)S2)CC1 | 30.7 | -8.4 | -3.0 | 13.9 | 47.6* | 21.3 | 40.0 | -0.7 | -14.2
CCCCn1c(N)c(N(CCOC)C(=O)CN2C(=O)C3CCCCC3C2=O)c(=O)[nH]c1=O (configuration not stated) | 5.6 | -7.1 | -2.0 | -0.7 | -9.1 | -2.7 | · | · | ·
CC(C)c1ccc(C(C)NCCS(=O)(=O)c2ccc(Cl)cc2)cc1 (configuration not stated) | 4.5 | -4.2 | -2.7 | 11.8 | 72.3* | 5.5 | 48.7 | 0.9 | 11.5
CC1(C(=O)NCc2ccccc2Br)CCN1Cc1csc2ccccc12 (configuration not stated) | · | · | · | · | 61.4* | 3.1 | 51.0* | 1.7 | -0.5
CCOC(=O)c1ccc(S(=O)(=O)N2CCN(C(=O)c3cc(=O)c4ccccc4o3)CC2)cc1 | 1.2 | 8.4 | -3.0 | 11.3 | 59.8* | 7.9 | 27.0 | 0.2 | 6.7
COc1ccc(/C=N/NC(=O)c2nc(Cl)c(Cl)c(N)c2Cl)cc1COc1ccc(F)cc1F | -9.3 | 26.6 | -0.4 | -7.7 | -2.0 | 4.4 | · | · | ·
COc1ccc(C(=O)N2CCN(c3ccc(C)c(C)c3)CC2)cc1OC | -31.8 | -0.9 | -0.8 | 4.1 | 2.4 | -8.8 | · | · | ·
CCOc1ccc2nc(N/C(N)=N/C(=S)Nc3ccc(OC)cc3)nc(C)c2c1 | -12.5 | -5.1 | -0.9 | 18.4 | 43.8* | 15.6 | 6.9 | 0.8 | 3.9
SMILES | APJ antag | Beta2AR agonist | APJ ag | CCR6 antagonist | EBI2 antag | CXCR6 inh | EBI2 antag conf | EBI2 ag | bGal counter
CN(C(=O)c1cccc(NC(=O)Cc2cccc(NC(=O)C3CCN(C(=O)C4CCCCC4)CC3)c2)c1)C1CC1 | · | -4.0 | · | 6.5 | -4.4 | 0.1 | · | · | ·
CC(C(=O)NCCS(=O)(=O)c1ccc(Br)cc1)S(=O)(=O)c1ccc(Cl)cc1 (configuration not stated) | -1.0 | -7.4 | -0.7 | -2.4 | 2.1 | 4.6 | · | · | ·
Cc1ccc(C(=O)COC(=O)c2ccc3c(c2)C(=O)N(c2cccc4ncccc24)C3=O)cc1C | -0.3 | 11.4 | 2.3 | 11.4 | 47.9* | 4.2 | 1.2 | -1.6 | -8.6
Nc1c(S(=O)(=O)c2ccccc2)c2nc3ccccc3nc2n1/N=C/c1cccc(O)c1 | -3.8 | 38.1 | 0.7 | 1.0 | 68.4* | -6.8 | 38.5 | 0.5 | -9.4
Cc1ccc(NC2=CC(=O)CC(c3ccc(Cl)cc3)C2)cc1 (configuration not stated) | 0.9 | -0.7 | -1.7 | 1.4 | 82.0* | 9.2 | 79.2* | -1.2 | -7.9
Cc1cc(C)cc(NC(=O)C(=O)NCC2CCCO2)c1 (configuration not stated) | 14.1 | 2.0 | -3.0 | -3.1 | -9.2 | -0.6 | · | · | ·
CC(=O)N1CCN(C(c2ccccc2)c2ccccc2)CC1 | 13.3 | 10.7 | -2.3 | 5.1 | 4.2 | -2.1 | · | · | ·
COc1ccc(C(=O)NC(=S)Nc2ccc(N3CCN(C(C)=O)CC3)cc2)cc1[N+](=O)[O-] | 13.5 | 6.4 | -3.3 | 43.7 | 5.6 | 29.6 | · | · | ·
COc1cc2[nH]c(C(=O)NCc3ccccc3)cc2c(OC)c1OC | 10.4 | 15.9 | 0.5 | 15.7 | -8.7 | 5.0 | · | · | ·
Cc1ccc(/C=C/C(=O)OCC(=O)NC(=O)NCc2ccccc2)cc1 | -15.7 | 10.5 | -2.0 | 8.2 | 46.3* | 8.1 | 14.1 | -0.6 | -6.9
CCN(Cc1ccccc1)C(c1cccs1)c1nnnn1C1CCCCC1 (configuration not stated) | 18.9 | 1.8 | -1.5 | 29.1 | 49.4* | 15.7 | 18.6 | -0.6 | -13.5
CC(c1nc2ccccc2n1Cc1ccccc1)n1c(-c2cnccn2)nc2ccccc21 (configuration not stated) | · | · | · | · | 13.6 | · | · | · | ·
Cc1cc2oc(C(=O)N3CCN(CCc4ccccn4)CC3)c(C)c2cc1C | 3.7 | -0.2 | 8.9 | 3.4 | 49.8* | -7.0 | 32.2 | 0.8 | 1.8
CCN(CC)CCSc1nnc2c3ccccc3n(Cc3ccccc3)c2n1 | 9.9 | -8.0 | -0.2 | 21.0 | 54.4* | 16.4 | 21.1 | 0.6 | 1.2
